hERG protect = shields human hERG channel from block by proarrhythmic agents; Q12809; CHO-hERG, FluxOR thallium flux, dofetilide IC70 present; activation (rescue from dofetilide block), less the hit threshold, % at 10 µM; 310,000 compounds, 0.51% hits; AID 1511;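 active means activation above the mean of controls blocked by dofetilide plus 5 SD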;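 further: thallium influx through hERG after potassium depolarization seen as dye fluorescence rise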
KCNK9 inh = human KCNK9 channel inhibition. Q9NPC2. HEK293 KCNK9, FluxOR thallium flux fluorescence; stronger effect = lower value. B-score at 10 µM. 310,000 compounds, 1.2% hits. AID 488922;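 active means ratio B-score over 3 SD below the library mean, with starting fluorescence within 5 SD of its mean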;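 further: negative B-score means less thallium flux so channel inhibition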
Target sequence (Q9NPC2 whole entry, looked up): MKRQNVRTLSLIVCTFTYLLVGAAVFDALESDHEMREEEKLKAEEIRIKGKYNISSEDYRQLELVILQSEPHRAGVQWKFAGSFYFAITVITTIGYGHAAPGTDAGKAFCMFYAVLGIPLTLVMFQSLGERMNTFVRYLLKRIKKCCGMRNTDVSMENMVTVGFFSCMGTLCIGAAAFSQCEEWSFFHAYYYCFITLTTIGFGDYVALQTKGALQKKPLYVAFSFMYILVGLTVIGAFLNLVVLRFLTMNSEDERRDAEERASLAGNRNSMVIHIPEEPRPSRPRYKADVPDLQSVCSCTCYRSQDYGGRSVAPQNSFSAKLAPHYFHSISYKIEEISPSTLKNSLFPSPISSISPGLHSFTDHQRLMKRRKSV
KCC2 mod = modulates chloride dependent transport by human KCC2; AID 1456; KCC2 cells, thallium flux FluoZin-2 fluorescence; 190,000 compounds, 2.2% hits; B-score of Tl+ flux slope (higher = more flux/activation; lower = inhibition) at 10 µM; Q9H2X9;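 active means thallium flux slope and its plate-corrected score both differing from the plate sample mean at a set confidence after two filtering rounds, in either direction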;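 further: slope of fluorescence scaled to starting intensity during 10 to 20 s after thallium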
KCNQ1 inh = blocks the human KCNQ1 potassium channel | AID 2642 | 310,000 compounds, 1.3% hits | CHO-K1 KCNQ1, FluxOR thallium flux fluorescence; stronger effect = higher value | B-score at 10 µM;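 active means compounds whose thallium flux B-score, printed positive for inhibition, exceeds three library SD while starting fluorescence stays within three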;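 further: channel opened by potassium depolarization with thallium stimulus after 20 min compound exposure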
KCNQ1 act = potentiators or activators of human KCNQ1 potassium channel; P51787; CHO-K1 KCNQ1, thallium flux FluxOR fluorescence; stronger effect = higher value; B-score at 10 µM; 310,000 compounds, 0.35% hits; AID 2648;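 active means fluorescence ratio B-score, a plate-corrected score, at least three library SD, with initial intensity B-score within 5 SD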
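System: Stable KCNQ1 CHO-K1 line | Incubation: 90 min dye loading and 20 min compound exposure, both at room temperature | Measure: Ratio B score | Medium: Assay buffer for compound exposure, DMSO matched across wells | Compound dosing: Single-concentration screen | Probe or stimulus: K+/Tl+ depolarizing stimulus | Measured by: Kinetic FluxOR fluorescence, 10 s baseline plus 110 s post-stimulus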
KCNK3 inh = human KCNK3 channel inhibition, primary screen | O14649 | CHO-KCNK3 thallium flux, FluxOR fluorescence; stronger effect = lower value | B-score at 10 µM | 340,000 compounds, 0.84% hits | AID 602410;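 active means B-score under library mean minus 4 SD, starting fluorescence ratio at most library mean plus 5 SD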;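 further: more negative B-score means stronger inhibition of thallium flux through KCNK3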
Target sequence (O14649 whole entry, looked up): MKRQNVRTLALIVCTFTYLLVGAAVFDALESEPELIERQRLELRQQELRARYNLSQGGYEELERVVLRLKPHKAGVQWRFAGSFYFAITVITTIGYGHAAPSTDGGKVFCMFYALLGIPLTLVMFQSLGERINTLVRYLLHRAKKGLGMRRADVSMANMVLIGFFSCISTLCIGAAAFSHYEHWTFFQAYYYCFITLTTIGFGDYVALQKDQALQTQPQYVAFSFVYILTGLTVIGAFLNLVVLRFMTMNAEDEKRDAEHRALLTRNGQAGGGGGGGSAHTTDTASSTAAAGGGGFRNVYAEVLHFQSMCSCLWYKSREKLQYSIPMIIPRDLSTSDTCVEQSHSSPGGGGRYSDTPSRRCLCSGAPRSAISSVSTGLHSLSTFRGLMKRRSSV
KCC2 secondary = KCC2 (human) modulation, secondary assay | HEK293-KCC2, thallium flux, FluoZin2 fluorescence; stronger effect = higher value | 3,700 compounds, 15% hits | shares compounds with KCC2 mod | normalised thallium flux (F/F0 slope) at 10 µM;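 active means thallium flux slope above the same plate's solvent-only control mean plus 3 SD; inconclusive means the two replicate wells disagree; inactive means no significant difference from solvent-only control wells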
KCC2 bumet counter = bumetanide-insensitive thallium flux in KCC2 cells with ouabain, counter-screen. HEK293-KCC2 + bumetanide/ouabain, thallium flux FluoZin2; stronger effect = higher value. normalized thallium flux at 10 µM. 3,700 compounds, 49% hits. shares compounds with KCC2 mod;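 active means thallium entry rate above the same plate's blocked-transporter control wells by more than 3 SD; inconclusive means the two repeat wells disagree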;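 further: raw slope of fluorescence over initial fluorescence between 10 and 20 s after thallium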
KCC2 sec2 = confirmation of human KCC2 transport modulators | normalized thallium flux at 10 µM | 3,700 compounds, 23% hits | shares compounds with KCC2 mod | HEK293-KCC2, thallium flux FluoZin2 fluorescence; actives lie on both sides; F/F0 rise rate, 10–20 s post-thallium | AID 1715;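 active means thallium flux slope more than 3 SD above or below the plate's solvent-only control mean, mostly below; inconclusive means the two repeat wells disagreed; inactive means no significant shift from solvent-only controls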;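 further: raw slope with 0.1% DMSO as baseline and bumetanide as block control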
HEK counter1 = parental HEK flux effect, counter-screen; HEK293 parental cells, thallium flux FluoZin2, ouabain; baseline-ratio fluorescence slope, 10–20 s after thallium; shares compounds with KCC2 mod; thallium flux rate (normalised fluorescence) at 10 µM; AID 1716; 3,700 compounds, 46% hits;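 active means thallium flux rate significantly above the same plate's solvent-only control wells, beyond their mean plus 3 SD; inconclusive means the two replicate wells gave conflicting results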
KCC2 retest ouab = modulates human KCC2 on retest with ouabain | 3,700 compounds, 48% hits | AID 1717 | shares compounds with KCC2 mod | HEK293-KCC2, thallium flux FluoZin2 fluorescence; bidirectional: low = inhibitor, high = activator | raw Tl+ flux slope (below DMSO = inhibition, above = activation) at 10 µM;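 active means thallium flux slope beyond 3 SD from same-plate DMSO control mean in most replicates, usually higher, sometimes lower; inconclusive means repeat tests gave conflicting results; inactive means no significant difference from controls in most replicates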;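 further: slope of initial-normalized fluorescence between seconds 10 and 20 after thallium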
HEK counter2 = acts in parental HEK cells, second KCC2 counter-screen; 3,700 compounds, 33% hits; shares compounds with KCC2 mod; thallium flux slope at 10 µM; HEK293 parental, thallium flux FluoZin-2 fluorescence slope;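 active means thallium flux slope above the same plate's solvent-control mean plus 3 SD in both duplicate wells; inconclusive means duplicate wells that disagreed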;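 further: run without ouabain in cells lacking the KCC2 cotransporter; slope of fluorescence scaled to its starting value between 10 and 20 s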
Starred values were filed as active, the others as inactive; i = inactive; ? = inconclusive; · = not tested or not shown. Only some compounds are listed: those with a hit (about 4.1% of all), similar ones and a draw of the others.

SMILES | hERG protect | KCNK9 inh | KCC2 mod | KCNQ1 inh | KCNQ1 act | KCNK3 inh | KCC2 secondary | KCC2 bumet counter | KCC2 sec2 | HEK counter1 | KCC2 retest ouab | HEK counter2
S=c1[nH]nc(CSCc2ccccc2Cl)n1C1CCCCC1 | -3 | i | 27* | i | i | i | 0.0057 | 0.031* | ? | 0.029* | 0.028* | 0.02*
O=C(O)CC/C(=C\c1ccc(Cl)c([N+](=O)[O-])c1)c1nc2ccccc2s1 | -9 | i | -7.1* | i | i | i | 0.0072 | 0.0072 | ? | 0.0058* | ? | 0.009
C[C@H]1CN=C(Nc2ccccc2)N1CCC1CCCC1 | -8 | i | · | i | i | i | · | · | · | · | · | ·
CC(C)Cc1cc(C(=O)Nc2sc3c(c2C#N)CCC3)no1 | -12 | i | 4.8* | i | i | i | 0.0064 | 0.017* | 0.033 | 0.017* | 0.027* | 0.014*
CC(C)CCC[C@@H](C)[C@H]1CC[C@H]2[C@@H]3C(=O)C=C4C[C@@H](O)CC[C@]4(C)[C@H]3CC[C@]12C | -6 | i | · | i | i | i | · | · | · | · | · | ·
CCCCNC(=S)N1CCn2cccc2C1c1ccccc1 (configuration not stated) | -12 | i | 0.9 | i | i | i | · | · | · | · | · | ·
CCOC(=O)Cc1csc(NC(=S)NC(=O)c2ccc([N+](=O)[O-])cc2)n1 | -9 | i | 9.8* | i | i | i | 0.016* | 0.036* | 0.033 | 0.025* | 0.041* | 0.012
Cc1cc2cc(CNC(=O)c3ccc(C)c([N+](=O)[O-])c3)ccc2[nH]1 | -4 | i | -4.2* | i | i | i | 0.0087 | 0.0063 | 0.029 | 0.0076 | ? | 0.01
O=C(O)c1ccc(NC(=S)NC(=O)c2cccc(COc3ccccc3)c2)cc1 | -10 | i | -3.7* | 6* | i | i | 0.0083 | ? | 0.034 | 0.004 | ? | 0.011
O=C(/C=C/c1ccccc1)N1CCC(Cc2ccccc2)CC1 | -12 | i | · | i | i | i | 0.0068 | 0.006 | 0.027 | 0.0068 | 0.014* | 0.01
Cc1ccc(NC(=O)CN2C(=O)S/C(=C/c3ccc(-c4cc(C(=O)O)ccc4C)o3)C2=O)cc1C | -2 | i | -1.2 | i | i | i | · | · | · | · | · | ·
Cn1c(CNc2cccc(C(F)(F)F)c2)n[nH]c1=S | -3 | i | -4* | i | i | i | 0.0058 | 0.0049 | 0.025* | 0.0071 | ? | 0.01
CCOC(=O)C1=C(CC)Nc2ccccc2N/C1=N\S(=O)(=O)c1cc(Br)ccc1Br | -8 | i | -4* | i | i | i | 0.0055 | ? | 0.024* | 0.0063* | 0.015* | ?
O=C(N/N=C\c1c(O)ccc2ccccc12)c1ccc(O)cc1 | -9 | i | · | i | i | i | · | · | · | · | · | ·
O=C(N/N=C\c1ccc(Cl)s1)C1COc2ccccc2O1 (configuration not stated) | -1 | i | 12* | i | i | i | 0.0094 | 0.011* | 0.035 | ? | ? | 0.013
C=C/C(C)=C/CC1C(=C)CCC2C(C)(C(=O)O)CCCC12C (configuration not stated) | -9 | i | 2.3* | i | i | i | 0.0068 | 0.0092* | 0.031 | 0.012* | ? | 0.014*
O=C(Nc1ccccc1F)c1ccc(CSc2ccccc2)o1 | -3 | i | -5.1* | i | i | i | 0.0087 | 0.0058 | 0.025* | 0.006 | 0.013* | 0.0091
O=C(NCc1cccnc1)C1c2ccccc2C(=O)N1C1CCCCCC1 (configuration not stated) | -9 | i | -4.5* | i | i | i | 0.0099 | 0.0071 | 0.034 | 0.0088 | 0.023 | ?
Cc1csc(NC(=O)c2ccc(COc3ccccc3)o2)n1 | -10 | i | · | i | i | i | · | · | · | · | · | ·
O=C(O)Cn1c(=O)c2c3c(sc2n(Cc2ccc(Cl)cc2Cl)c1=O)CCCC3 | -10 | i | · | i | i | i | · | · | · | · | · | ·
COc1ccc(-c2csc3ncnc(N4CCN(Cc5ccccc5)CC4)c23)cc1 | -20 | i | · | i | i | i | · | · | · | · | · | ·
CCOC(=O)c1c(NC(=S)Nc2ccccc2)sc2c1CCN(CCc1ccccc1)C2 | · | · | -0.29 | · | · | · | · | · | · | · | · | ·
CC(/C=C\C=C\c1ccccc1)=N\NC(=O)c1cncc(Br)c1 | -3 | i | 13* | i | i | i | ? | 0.029* | 0.036 | 0.038* | 0.031* | 0.017*
C/C(=N\NC(=O)c1cc([N+](=O)[O-])cc([N+](=O)[O-])c1)c1ccco1 | -8 | i | 38* | i | i | i | 0.03* | 0.075* | ? | 0.038* | 0.055* | 0.017*
CC(=O)c1ccccc1OCCCOc1cccc2cccnc12 | -10 | i | · | i | i | i | · | · | · | · | · | ·
SMILES | hERG protect | KCNK9 inh | KCC2 mod | KCNQ1 inh | KCNQ1 act | KCNK3 inh | KCC2 secondary | KCC2 bumet counter | KCC2 sec2 | HEK counter1 | KCC2 retest ouab | HEK counter2
COC(=O)c1cc(COc2ccc3oc(C)c(C(=O)OC)c3c2)c(C)o1 | -7 | i | -0.63 | i | i | i | · | · | · | · | · | ·
CCn1c(SCc2ccccc2Cl)nc2ccccc21 | -9 | i | -0.28 | i | i | i | · | · | · | · | · | ·
O=S(=O)(NCC1CCCO1)c1ccccc1F (configuration not stated) | -4 | i | · | i | i | i | · | · | · | · | · | ·
Cc1[nH]n(-c2ccc(Cl)cc2)c(=O)c1C(=O)c1ccccc1 | -8 | i | 8.1* | i | i | i | 0.0065 | 0.02* | 0.032 | 0.016* | 0.027* | 0.019*
Cc1cccc(/N=C/c2c(C)[nH]n(-c3ccccc3)c2=O)n1 | -10 | i | 18* | i | i | i | 0.0098 | 0.032* | 0.03 | 0.012* | ? | ?
O=C(NC(=S)Nc1ccc2c(c1)OCCO2)c1ccc(F)cc1Cl | -1 | i | 16* | i | i | i | 0.0099 | 0.022* | 0.033 | 0.012* | ? | 0.011
O=C1CCCc2nc(N3CCN(C(=O)c4ccco4)CC3)ncc21 | -7 | i | · | i | i | i | · | · | · | · | · | ·

Compound activity deposited in PubChem by several laboratories.
